Our source for the Activity values is ChEMBL document CHEMBL4052602, “Sesquiterpenoids with Various Carbocyclic Skeletons from the Flowers of Chrysanthemum indicum” (J Nat Prod, 2017).

Activity calls are given as the source filed them. The calls are words filed in the database; no cut-off is given here.

Data set [1] has as its system Vero. Put plainly: Cytotoxicity against African green monkey Vero cells assessed as decrease in cell viability at 80 uM after 2 days by MTT assay. Format: cell-based. The conditions noted are these: chlorocebus sabaeus, 48 h. On the technique in general: Tetrazolium assays rely on reduction of a dye to a coloured formazan, in cell work by metabolically active cells.

Data set [2] concerns Porcine epidemic diarrhea virus. Description: Antiviral activity against Porcine epidemic diarrhea virus infected in African green monkey Vero cells assessed as inhibition of virus-induced cytopathic effect at 40 uM after 3 days. Format: functional. The gist of the method: (§1)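 Vero cells were inoculated with PEDV for 2 h, then treated with compound and incubated 3 days, with CPE inhibition as read-out. Screening was at 40 or 50 μM for non-cytotoxic compounds and at 20 μM for cytotoxic ones; the dose-response covered 20–90 μM. Azauridin was the positive control; mean ± SD, n = 3, versus virus-injected control.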
(In general: Damage to the host cells serves as the signal in cytopathic effect assays.)

In data set [3] the test system is Vero. Description: Cytotoxicity against African green monkey Vero cells assessed as decrease in cell viability at 70 uM after 2 days by MTT assay. Format: cell-based. The conditions noted are these: chlorocebus sabaeus, 48 h.
Data set [4] relates to Porcine epidemic diarrhea virus. Description: Antiviral activity against Porcine epidemic diarrhea virus infected in African green monkey Vero cells assessed as inhibition of virus-induced cytopathic effect at 20 to 80 uM after 3 days. Format: functional.
Data set [5] has the same test system. Description: Antiviral activity against Porcine epidemic diarrhea virus infected in African green monkey Vero cells assessed as decrease in nucleocapsid synthesis after 24 hrs by DAPI staining-based fluorescence microscopy. The class given is functional. A digest of the protocol: (§2)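 PEDV-infected Vero cells co-incubated with compound at 20, 40 or 80 μM for 24 h, with azauridin 20 μM as positive control. Cells fixed, permeabilized and stained with monoclonal antibody to nucleocapsid or spike. Antigen-expressing cells were scored by immunofluorescence and compared with uninfected and virus-infected controls.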

Data set [6] shares this test system. Put plainly: Antiviral activity against Porcine epidemic diarrhea virus infected in African green monkey Vero cells assessed as decrease in nucleocapsid expression levels at 10 to 80 uM after 24 hrs by Western blot analysis. Format: functional. The gist of the method:
(§3)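 Vero cells inoculated with PEDV, then incubated with or without compound (40 or 45 μM, or 10, 20, 40, 80 μM) for 24 h. Cells lysed and probed by Western blot with anti-nucleocapsid and anti-spike antibodies. Azauridin was the positive control. Values are relative to virus-infected control, mean ± SD (n = 3).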
On the technique in general: Immunoblotting shows a protein as a band on a membrane.

For data set [7] the test system is unchanged. Put plainly: Antiviral activity against Porcine epidemic diarrhea virus infected in African green monkey Vero cells assessed as decrease in nucleocapsid expression levels after 24 hrs by Western blot analysis. Format: functional. The gist of the method:
as §3

Data set [8] has the same test system. Put plainly: Antiviral activity against Porcine epidemic diarrhea virus infected in African green monkey Vero cells assessed as decrease in nucleocapsid expression levels at 40 uM after 24 hrs by Western blot analysis. The class given is functional. The gist of the method: as §3
The test system is the same in data set [9]. Description: Antiviral activity against Porcine epidemic diarrhea virus infected in African green monkey Vero cells assessed as decrease in nucleocapsid synthesis at 20 to 80 uM after 24 hrs by DAPI staining-based fluorescence microscopy. The class given is functional. A digest of the protocol: as §2
Data set [10] has the same test system. Put plainly: Antiviral activity against Porcine epidemic diarrhea virus infected in African green monkey Vero cells assessed as decrease in spike protein synthesis at 20 to 80 uM after 24 hrs by DAPI staining-based fluorescence microscopy. Format: functional. The gist of the method: (§4)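 Virus-injected Vero cells were incubated 24 h with compound at 80, 40 or 20 μM, or with azauridin (20 μM) as positive control. Cells were then fixed, permeabilized and stained with monoclonal antibody against spike (or nucleocapsid) protein for immunofluorescence, alongside noninjected cells.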

The test system is the same in data set [11]. Description: Antiviral activity against Porcine epidemic diarrhea virus infected in African green monkey Vero cells assessed as inhibition of virus-induced cytopathic effect after 3 days. Format: functional. A digest of the protocol:
as §1

For data set [12] the test system is unchanged. Description: Antiviral activity against Porcine epidemic diarrhea virus infected in African green monkey Vero cells assessed as decrease in spike protein expression levels at 10 to 80 uM after 24 hrs by Western blot analysis. Format: functional. The gist of the method:
(§5)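 PEDV-infected Vero cells were incubated with or without compound for 24 h; single-compound tests were at 40 or 45 μM, and a dose series at 80, 40, 20 and 10 μM. Cells were lysed and blotted with nucleocapsid and spike antibodies. Azauridin was the positive control; mean ± SD, n = 3, versus virus-injected control.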

The test system is the same in data set [13]. Description: Antiviral activity against Porcine epidemic diarrhea virus infected in African green monkey Vero cells assessed as decrease in spike protein expression levels after 24 hrs by Western blot analysis. Format: functional. A digest of the protocol: as §5
Data set [14] shares this test system. Description: Antiviral activity against Porcine epidemic diarrhea virus infected in African green monkey Vero cells assessed as decrease in spike expression levels at 40 uM after 24 hrs by Western blot analysis. Format: functional. A digest of the protocol:
as §5

Data set [15] has the same test system. Description: Antiviral activity against Porcine epidemic diarrhea virus infected in African green monkey Vero cells assessed as decrease in spike protein synthesis levels after 24 hrs by DAPI staining-based fluorescence microscopy. The class given is functional. The gist of the method:
as §4

In data set [16] the test system is Vero. Put plainly: Cytotoxicity against African green monkey Vero cells assessed as decrease in cell viability at 20 to 70 uM after 2 days by MTT assay. The class given is cell-based. The conditions noted are these: chlorocebus sabaeus, 48 h.
Data set [17] relates to Vero. Put plainly: Cytotoxicity against African green monkey Vero cells assessed as decrease in cell viability at 20 to 80 uM after 2 days by MTT assay. Format: cell-based. The following applies: chlorocebus sabaeus, 48 h.
Data set [18] relates to Porcine epidemic diarrhea virus. Description: Antiviral activity against Porcine epidemic diarrhea virus infected in African green monkey Vero cells assessed as inhibition of virus-induced cytopathic effect at 20 uM after 3 days. The class given is functional. A digest of the protocol: as §1
Data set [19] concerns Vero. Description: Cytotoxicity against African green monkey Vero cells assessed as decrease in cell viability at 90 uM after 2 days by MTT assay. The following applies: chlorocebus sabaeus, 48 h. The class given is cell-based.
Data set [20] deals with Porcine epidemic diarrhea virus. Put plainly: Antiviral activity against Porcine epidemic diarrhea virus infected in African green monkey Vero cells assessed as decrease in nucleocapsid expression levels at 45 uM after 24 hrs by Western blot analysis. Format: functional. The gist of the method: as §3
Data set [21] shares this test system. Put plainly: Antiviral activity against Porcine epidemic diarrhea virus infected in African green monkey Vero cells assessed as decrease in spike protein expression levels at 45 uM after 24 hrs by Western blot analysis. The class given is functional. A digest of the protocol: as §5
Data set [22] shares this test system. Put plainly: Antiviral activity against Porcine epidemic diarrhea virus infected in African green monkey Vero cells assessed as inhibition of virus-induced cytopathic effect at 20 to 90 uM after 3 days. The class given is functional. The gist of the method: as §1

In the case of `C=C(C)[C@@H]1CC[C@@]2(C)[C@H](O)C[C@@H](O)C(=C)[C@@H]2C1`, in the data set on Vero [1], the Activity result is reported as “Non-Toxic”. Also, the result in data set [2] was Active.
The like results for `C[C@@H]1CCC(=O)[C@@H]2CC[C@@H](C(C)(C)O)C[C@@]12C` were, in that order, “Non-Toxic” and “Active”.
As for `CC(C)(O)[C@@H]1CC[C@@]2(C)CCC[C@@]3(CO)O[C@@]23[C@@H]1O`, in the data set with Vero [3], the Activity entry is listed as “Non-Toxic”. Besides, in data set [2], the result was Active.
In the case of `C=C1CCC[C@@]2(C)CC[C@@H](C(C)(C)O)[C@@H](O)[C@@]12O`, the result in data set [4], in data set [6], in [8], in data set [9], in data set [10] and in [12] was Active. For the same compound, the result in [14] was Active. Besides, the Activity entry was “Non-Toxic” in the data set with Vero [1]; “Dose-dependent effect” in data set [5]; “Dose-dependent effect” in data set [7]; “Dose-dependent effect” in data set [11]; “Dose-dependent effect” in data set [13]; “Dose-dependent effect” in [15].
As to `C=C(C)[C@@H]1CC/C(C)=C\C[C@@H](O)C(=C)[C@@H](O)C1`, the Activity entry in the data set with Vero [1] is given as “Non-Toxic”. In addition, in [2], the result was Active.
`CC(=O)O[C@H]1CC(C)=C2C(=O)C=C(C)[C@@H]2[C@H]2OC(=O)[C@@H](C)[C@@H]21`: in the data set on Vero [16], the Activity entry is recorded as “Toxic”.
With `C=C1C(=O)O[C@@H]2[C@H]3C(C)=CC(=O)C3=C(C)C[C@H](O)[C@@H]12`, the Activity result in the data set on Vero [17] was “Toxic”. In [18], the outcome was Active.
Take `C=C(C)[C@H]1CCC(=C)[C@@]2(O)C[C@H](O)C(=C)[C@@H](C1)O2`: the Activity result in the data set with Vero [17] is “Toxic”.
On to `C=C1CC[C@@H](O)[C@]2(C)CC[C@@H](C(C)C)[C@H](O)[C@@H]12`, for which the Activity entry with Vero [1] is “Non-Toxic”. Further, the outcome in [2] was Active.
With `CC(C)(O)[C@@H]1C=C2C(CO)=CCC[C@@]2(C)CC1`, the Activity entry in the data set on Vero [17] is “Toxic”.
Turning to `CC(C)(O)[C@@H]1CC[C@@]2(C)CCC[C@]3(CO3)[C@]2(O)[C@@H]1O`, in the data set with Vero [3], the Activity entry is listed as “Non-Toxic”. Besides, in data set [2], the outcome was Active.
On to `C=C(C)[C@@H]1CC[C@]2(C)C(=C(C)C(=O)C[C@H]2O)C1` [LIGUCYPERONOL], for which the Activity entry with Vero [19] was “Non-Toxic”. Also, the outcome in data set [2] was Active.
`C=C1CC[C@@H]2[C@H]([C@H]3[C@H]1CC[C@]3(C)O)C2(C)C` [SPATHULENOL]: the Activity result with Vero [19] was “Non-Toxic”.
`C=C1CCC[C@]2(C)CC[C@@H](C(C)(C)O)[C@@H](O)[C@@]12O`: in the data set on Vero [1], the Activity result is “Non-Toxic”. For the same compound, the result in data set [2] was Active.
As to `CC(=O)O[C@@H]1C=C(C)[C@@]2(O)CC=C(C)[C@H]2[C@@H]2OC(=O)[C@H](C)[C@H]21`, the Activity entry in the data set with Vero [16] was “Toxic”.
For `CC(=O)CC[C@@H]1[C@H]2CCC(=O)[C@@H](C(C)C)[C@@H]12`, the Activity entry in the data set with Vero [19] is given as “Non-Toxic”.
As to `C=C1CC[C@@H](O)[C@]2(C)C[C@@H]3[C@@H](C(C)C)[C@@H]3[C@@H]12`, the outcome in [20], in data set [21] and in data set [22] was Active. For the same compound, the Activity result in the data set on Vero [19] was “Non-Toxic”; in data set [11], “Dose-dependent effect”.
Consider `C=C1/C=C/[C@H](C(C)C)CCC(=C)[C@H](O)CC1`, for which the result in data set [20], in data set [21] and in data set [22] was Active. Besides, the Activity entry with Vero [19] was “Non-Toxic”; in data set [11] it was “Dose-dependent effect”.
